In ChEMBL document CHEMBL4765366, “Targeting fungal virulence factor by small molecules: Structure-based discovery of novel secreted aspartic protease 2 (SAP2) inhibitors” (Eur J Med Chem, 2020):
Calls of active or inactive are those of the source. The calls are words filed in the database; no cut-off is given here.

Tests used:
[1] = Inhibition of recombinant Candida albicans SAP2 using Dabcyl-Arg-Lys-Pro-Ala-Leu-Phe-Phe-Arg-Leu-Glu (EDANS)-Arg-OH as substrate incubated for 30 mins followed by substrate addition and measured after 30 mins by spectrophotometry
Candida albicans [2] = assay: Inhibition of recombinant Candida albicans SAP2 at 100 uM using Dabcyl-Arg-Lys-Pro-Ala-Leu-Phe-Phe-Arg-Leu-Glu (EDANS)-Arg-OH as substrate incubated for 30 mins followed by substrate addition and measured after 30 mins by spectrophotometry relative to control; conditions: time 60.0 min
In short: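 FRET assay with purified expressed C. albicans SAP2 in 50 mM sodium citrate, 50 mM NaCl, pH 4.5. Compound (diluted in DMSO) was preincubated with enzyme 30 min before adding the Dabcyl/EDANS peptide substrate (18.75 μM solution in DMSO). Reaction ran 30 min at 30 °C, then fluorescence was read at ex 340, em 485 nm. Pepstatin A was the positive control.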

Candida albicans [3] = assay: Antibiofilm activity against azole resistant Candida albicans 0304103 assessed as inhibition of biofilm formation incubated for 24 hrs by XTT-dye based assay; type: functional, organism-based; conditions: dose 4-64 µg/ml
In short: (§1)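 Cell suspensions (1.0 × 10^5 CFU/mL) were adhered for 90 min at 37°C, then rinsed three times with PBS. Compounds were added at a range of concentrations from 2 mg/mL DMSO stocks, with fluconazole as the positive control. Plates were cultured 24 h at 37°C, and biofilm was measured semi-quantitatively by XTT reduction.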

Candida tropicalis [4] = assay: Antibiofilm activity against azole resistant Candida tropicalis 10186 assessed as inhibition of biofilm formation incubated for 24 hrs by XTT-dye based assay; type: functional, organism-based; conditions: dose 4-64 µg/ml; in short: as §1
Candida tropicalis [5] = assay: Antibiofilm activity against azole resistant Candida tropicalis 10186 assessed as inhibition of biofilm formation at 64 ug/ml incubated for 24 hrs by XTT-dye based assay relative to control; type: functional; in short: as §1
Candida albicans [6] = assay: Antibiofilm activity against azole resistant Candida albicans 0304103 assessed as inhibition of biofilm formation at 0.5 ug/ml in presence of fluconazole incubated for 24 hrs by XTT-dye based assay; type: functional, organism-based; conditions: dose 0.5 µg/ml
Candida albicans [7] = assay: Antibiofilm activity against azole resistant Candida albicans 0304103 assessed as inhibition of biofilm formation at 32 ug/ml in presence of fluconazole incubated for 24 hrs by XTT-dye based assay relative to control; type: functional
Candida albicans [8] = assay: Inhibition of hyphal formation in azole resistant Candida albicans 0304103 at 128 ug/ml incubated for 3 hrs by microscopic imaging analysis; type: functional
In short: (§2)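 Yeast cells (1.0 × 10^5 CFU/mL) were exposed to a range of compound concentrations, with fluconazole as the positive drug. Plates were incubated at 37°C for 3 h (C. albicans 0304103 and SC5314) or 7 h (C. tropicalis 10186). Hyphal growth was then observed and photographed by microscopy.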

Candida albicans [9] = assay: Inhibition of hyphal formation in azole sensitive Candida albicans SC5314 at 128 ug/ml incubated for 3 hrs by microscopic imaging analysis; type: functional; in short: as §2
Candida albicans [10] = assay: Inhibition of hyphal formation in azole resistant Candida albicans 0304103 at 4 to 32 ug/ml incubated for 3 hrs by microscopic imaging analysis; type: functional, organism-based; conditions: dose 4-32 µg/ml; in short: as §2
Candida albicans [11] = assay: Inhibition of hyphal formation in azole sensitive Candida albicans SC5314 at 4 to 32 ug/ml incubated for 3 hrs by microscopic imaging analysis; type: functional, organism-based; conditions: dose 4-32 µg/ml; in short: as §2
Candida tropicalis [12] = assay: Inhibition of hyphal formation in azole resistant Candida tropicalis 10186 at 4 to 16 ug/ml incubated for 7 hrs by microscopic imaging analysis; type: functional, organism-based; conditions: dose 4-16 µg/ml; in short: as §2
Candida tropicalis [13] = assay: Inhibition of hyphal formation in azole resistant Candida tropicalis 10186 at 64 ug/ml incubated for 7 hrs by microscopic imaging analysis; type: functional; in short: as §2
Candida albicans [14] = assay: Downregulation of SAP2 in azole resistant Candida albicans 0304103 at 64 ug/ml by qRT-PCR analysis; type: functional; conditions: dose 64.0 µg/ml
Candida albicans [15] = assay: Downregulation of ECE2 in azole resistant Candida albicans 0304103 at 64 ug/ml by qRT-PCR analysis; type: functional; conditions: dose 64.0 µg/ml
Candida albicans [16] = assay: Downregulation of ALS3 in azole resistant Candida albicans 0304103 at 64 ug/ml by qRT-PCR analysis; type: functional; conditions: dose 64.0 µg/ml
Candida albicans [17] = assay: Downregulation of EFG1 in azole resistant Candida albicans 0304103 at 64 ug/ml by qRT-PCR analysis; type: functional; conditions: dose 64.0 µg/ml
Candida albicans [18] = assay: Upregulation of CPH1 in azole resistant Candida albicans 0304103 at 64 ug/ml by qRT-PCR analysis; type: functional; conditions: dose 64.0 µg/ml
Candida albicans [19] = assay: Upregulation of TEC1 in azole resistant Candida albicans 0304103 at 64 ug/ml by qRT-PCR analysis; type: functional; conditions: dose 64.0 µg/ml
Candida albicans [20] = assay: Antifungal activity against azole resistant Candida albicans 0304103 infected in ICR mouse assessed as reduction in fungal burden in kidney at 10 mg/kg, ip administered for 4 days; type: functional, organism-based; conditions: time 4.0 day
In short: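 Female ICR mice (20–25 g) were immunosuppressed with cyclophosphamide, 100 mg/kg ip in saline. After 24 h they were infected iv with 0.2 mL of 1×10^5 CFU/mL cells. Starting 24 h after infection, mice (4 per group) received the drug ip once daily for four days; controls received saline or fluconazole 10 mg/kg. Kidneys were homogenized and plated on YPD at 30°C for log10 CFU.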

Cc1ccc(CN2C(=O)/C(=C/c3ccc(OCC(=O)O)cc3OCC(=O)O)c3ccc(-c4ccc(C)cc4)cc32)cc1
IC50 [1]: 920 nM | inhibition (Candida albicans [2]): 100% | inhibition (Candida albicans [3]): Dose-dependent effect | inhibition (Candida tropicalis [4]): Dose-dependent effect | inhibition at 64 µg/mL (Candida tropicalis [5]): > 50% | inhibition (Candida albicans [6]): Active | inhibition at 32 µg/mL (Candida albicans [7]): 90% | inhibition at 128 µg/mL (Candida albicans [8]): 100% | inhibition at 128 µg/mL (Candida albicans [9]): 100% | inhibition (Candida albicans [10]): inactive | inhibition (Candida albicans [11]): inactive | inhibition (Candida tropicalis [12]): Active | inhibition at 64 µg/mL (Candida tropicalis [13]): 100% | Activity (Candida albicans [14]): Active | Activity (Candida albicans [15]): Active | Activity (Candida albicans [16]): Active | Activity (Candida albicans [17]): Active | Activity (Candida albicans [18]): Active | Activity (Candida albicans [19]): Active | Activity (Candida albicans [20]): Active
